Calls of active or inactive are those of the source. The calls are words filed in the database; no cut-off is given here.
Tests used:
[1] = Cytotoxicity against human ARPE-19 cells assessed as reduction in nuclei count measured after 10 days for Hoechst 33342 staining based microscopic analysis; assay type: cell-based; conditions: time 10 day
Procedure, shortened: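 ARPE-19 epithelial cells seeded at 8k/well in complete DMEM with 10% FBS and treated with increasing compound concentrations 24 h later. Incubated 10 days at 37 °C. Formalin-fixed, stained with Hoechst 33342 (1 μg mL–1), and nuclei counted by high-content imaging. Counts normalized to DMSO wells. CC50 is the concentration reducing nuclei count by 50%. Mean of two wells ± SD.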

[2] = Cytotoxicity against human MRC5 cells assessed as reduction in nuclei count measured after 6 days for Hoechst 33342 staining based microscopic analysis; assay type: cell-based; conditions: time 6 day
Procedure, shortened: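 MRC-5 fibroblasts seeded at 8k/well in complete DMEM with 10% FBS and treated 24 h later with increasing compound concentrations. Incubated 6 days at 37 °C, 5% CO2. Formalin-fixed, Hoechst 33342 (1 μg mL–1) stained, and nuclei counted by high-content imaging. Counts normalized to DMSO wells. CC50 is the concentration halving the nuclei count. Mean of two wells ± SD.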

[3] = system: Human betaherpesvirus 5; assay: Antiviral activity against Human cytomegalovirus infected in MRC5 cells measured after 6 days by fluorescence based microscopic analysis; assay type: functional, cell-based
Procedure, shortened: (§1)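 MRC-5 primary fibroblasts in phenol red-free DMEM with 10% FBS were seeded 8k/well. At 24 h they were treated with compound, infected with hCMV ANCHOR at MOI 1, and fixed 6 days post infection. High-content imaging gave infection rate (fluorescent/total cells) and replication (integrated ANCHOR spot intensity) over ≥1000 cells/well, normalized to DMSO; mean of three wells ± SD.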

[4] = system: Human betaherpesvirus 5; assay: Antiviral activity against Human cytomegalovirus infected in ARPE-19 cells measured after 10 days by fluorescence based microscopic analysis; assay type: functional, cell-based
Procedure, shortened: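 Cells were ARPE-19 in phenol red-free DMEM with 10% FBS, seeded 8k/well. At 24 h they received a range of compound concentrations and hCMV ANCHOR at MOI 10, then were fixed 10 days post infection. Imaging scored infection rate (fluorescent/total cells) and ANCHOR spot intensity over ≥1000 cells/well, normalized to DMSO and used to derive IC50; mean of three wells ± SD.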

[5] = system: Human betaherpesvirus 5; assay: Antiviral activity against Human cytomegalovirus infected in MRC5 cells assessed as reduction in viral plaque at 1.25 uM measured after 6 days by microscopic analysis; assay type: functional, cell-based; conditions: time 6.0 day
Procedure, shortened: (§2)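 MRC-5 fibroblasts seeded at 8k cells/well and infected 24 h later with fluorescent hCMV ANCHOR strain at MOI 1, with compound added at increasing concentrations. Cultured 6 days, fixed with formalin, nuclei stained with Hoechst, and imaged by high-content microscopy. Fluorescent plaques and replication centres were scored against DMSO-treated cells.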

[6] = Selectivity index, ratio of CC50 for human MRC5 cells assessed as reduction in nuclei count measured after 6 days for Hoechst 33342 staining based microscopic analysis to EC50 Human cytomegalovirus infected in MRC5 cells measured after 6 days by microscopic analysis; assay type: toxicity, cell-based; conditions: time 6 day, read-out: Ratio CC50/EC50
Procedure, shortened: (§3)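 CC50 comes from Hoechst nuclei counts after compound treatment, normalized to DMSO. IC50 comes from hCMV ANCHOR infection at MOI 1 in MRC-5 (read 6 dpi) or MOI 10 in ARPE-19 (read 10 dpi). Infection rate is fluorescent cells over total cells, from at least 1000 cells per well, in triplicate wells. SI is CC50 divided by IC50.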

[7] = Selectivity index, ratio of CC50 for human ARPE-19 cells assessed as reduction in nuclei count measured after […] 33342 staining based microscopic analysis to EC50 Human cytomegalovirus infected in ARPE-19 cells measured after 10 days by microscopic analysis; assay type: toxicity, cell-based; conditions: read-out: Ratio CC50/EC50; procedure, shortened: as §3
[8] = system: Human betaherpesvirus 5; assay: Antiviral activity against Human cytomegalovirus infected in MRC5 cells assessed as reduction in viral plaque at 0.3 uM measured after 6 days by microscopic analysis; assay type: functional, cell-based; conditions: time 6.0 day; procedure, shortened: as §2
[9] = system: Human betaherpesvirus 5; assay: Antiviral activity against Human cytomegalovirus harboring ANCHOR infected in MRC5 cells assessed as reduction in viral infection at measured after 6 days by microscopic analysis relative to control; assay type: functional, cell-based; conditions: time 6.0 day; procedure, shortened: as §1
[10] = system: Human betaherpesvirus 5; assay: Antiviral activity against Human cytomegalovirus harboring ANCHOR infected in ARPE-19 cells assessed as reduction in viral infection measured after 10 days by microscopic analysis relative to control; conditions: time 10.0 day
[11] = system: Human betaherpesvirus 5; assay: Antiviral activity against Human cytomegalovirus infected in MRC5 cells assessed as reduction in viral plaque at 2.5 uM measured after 6 days by microscopic analysis relative to control; assay type: functional; parameters: scale not given: the % may be the effect or the level left; conditions: time 6 day
Procedure, shortened: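 Compound-treated MRC-5 fibroblasts were infected with hCMV ANCHOR at MOI 1, fixed 6 days post infection and imaged by fluorescence microscopy. Fluorescent viral plaques and replication centres were compared against vehicle (DMSO)-treated wells.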

[12] = system: Human betaherpesvirus 5; assay: Antiviral activity against Human cytomegalovirus harboring ANCHOR infected in MRC5 cells assessed as reduction in virus-induced cytopathic effect; assay type: functional, cell-based
[13] = system: Human betaherpesvirus 5; assay: Antiviral activity against Human cytomegalovirus harboring ANCHOR infected in ARPE-19 cells assessed as reduction in viral infection at 0.75 uM measured after 6 days by microscopic analysis relative to control; assay type: functional; conditions: time 6 day
Procedure, shortened: (§4)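 ARPE-19 epithelial cells grown in phenol red-free DMEM with 10% FBS, seeded 8k/well. After 24 h they were treated with compound and infected with hCMV ANCHOR (fluorescently labelled viral DNA) at MOI 10, then fixed 6 days post infection. High-content imaging scored infection rate (fluorescent/total cells) and replication (integrated ANCHOR spot intensity) over ≥1000 cells/well, normalized to DMSO; mean of three wells ± SD.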

[14] = system: Human betaherpesvirus 5; assay: Antiviral activity against Human cytomegalovirus harboring ANCHOR infected in ARPE-19 cells assessed as reduction in viral replication at 0.75 uM measured after 6 days by microscopic analysis relative to control; assay type: functional; conditions: time 6 day; procedure, shortened: as §4
[15] = system: Human betaherpesvirus 5; assay: Antiviral activity against Human cytomegalovirus harboring ANCHOR infected in MRC5 cells assessed as reduction in viral infection at 0.75 uM measured after 6 days by microscopic analysis relative to control; assay type: functional; parameters: scale not given: the % may be the effect or the level left; conditions: time 6 day; procedure, shortened: as §1
[16] = system: Human betaherpesvirus 5; assay: Antiviral activity against Human cytomegalovirus harboring ANCHOR infected in MRC5 cells assessed as reduction in viral replication at 0.75 uM measured after 6 days by microscopic analysis relative to control; assay type: functional; parameters: scale not given: the % may be the effect or the level left; conditions: time 6 day; procedure, shortened: as §1
[17] = Human betaherpesvirus 5, MRC5, 144 h, read-out: IC50
[18] = Human betaherpesvirus 5, ARPE-19, 240 h, read-out: IC50

| Structure (SMILES) | CC50 at 240 h [1] | CC50 at 144 h [2] | IC50 [3, 17] | IC50 [4, 18] | selectivity ratio at 144 h [6] | selectivity ratio [7] | IC50 ([3]; mrc5) | IC50 ([4]; arpe-19) | other results |
| --- | --- | --- | --- | --- | --- | --- | --- | --- | --- |
| O=[N+]([O-])c1cc(F)cc(-c2c3ccc([nH]3)c(-c3cc(F)ccc3[N+](=O)[O-])c3nc(c4ccc([nH]4)c(-c4cc(F)ccc4[N+](=O)[O-])c4ccc2[nH]4)C=C3)c1 | > 50 µM | > 50 µM | 2 µM | 0.22 µM | > 25 | > 227 |  |  | Activity [5]: Active; Activity [8]: Active; Activity [9]: Dose-dependent effect; Activity [10]: Dose-dependent effect |
| O=[N+]([O-])c1ccc(-c2c3nc(c4ccc([nH]4)c(-c4ccc([N+](=O)[O-])c(F)c4)c4ccc([nH]4)c(-c4ccc([N+](=O)[O-])c(F)c4)c4ccc2[nH]4)C=C3)cc1F | > 50 µM | > 50 µM |  |  |  |  | Not Active | Not Active |  |
| O=[N+]([O-])c1cccc(-c2c3nc(c4ccc([nH]4)c(-c4cccc([N+](=O)[O-])c4F)c4ccc([nH]4)c(-c4cccc([N+](=O)[O-])c4F)c4ccc2[nH]4)C=C3)c1F | > 50 µM | > 50 µM | 1.8 µM | 0.6 µM | > 27 | > 82 |  |  | Activity [11]: 100%; Activity [5]: Active; Activity [9]: Dose-dependent effect; Activity [10]: Dose-dependent effect |
| O=[N+]([O-])c1ccc(F)c(-c2c3nc(c4ccc([nH]4)c(-c4cc([N+](=O)[O-])ccc4F)c4ccc([nH]4)c(-c4cc([N+](=O)[O-])ccc4F)c4ccc2[nH]4)C=C3)c1 | 50 µM | 3.7 µM | 1.5 µM | 1.3 µM | 2.4 | 39 |  |  | Activity [12]: Active; fold change (FC) [13]: 10; fold change (FC) [14]: 5; Activity [15]: 60%; Activity [16]: 80% |
| CN(C)c1ccc(-c2c3nc(c4ccc([nH]4)c(-c4ccc(N(C)C)cc4[N+](=O)[O-])c4ccc([nH]4)c(-c4ccc(N(C)C)cc4[N+](=O)[O-])c4ccc2[nH]4)C=C3)c([N+](=O)[O-])c1 | > 50 µM | > 50 µM |  |  |  |  | Not Active | Not Active |  |
| O=[N+]([O-])c1ccc(-c2c3nc(c4ccc([nH]4)c(-c4ccc([N+](=O)[O-])cc4F)c4ccc([nH]4)c(-c4ccc([N+](=O)[O-])cc4F)c4ccc2[nH]4)C=C3)c(F)c1 | 5.3 µM | 3.4 µM | 0.7 µM | 0.25 µM | 4.5 | 21.2 |  |  |  |
| O=[N+]([O-])c1cc(F)ccc1-c1c2nc(c3ccc([nH]3)c(-c3ccc(F)cc3[N+](=O)[O-])c3ccc([nH]3)c(-c3ccc(F)cc3[N+](=O)[O-])c3ccc1[nH]3)C=C2 | > 50 µM | > 50 µM | 3 µM | 4.3 µM | > 16 | > 11 |  |  | Activity [9]: Dose-dependent effect; Activity [10]: Dose-dependent effect |
| O=[N+]([O-])c1cc(-c2c3nc(c4ccc([nH]4)c(-c4cc([N+](=O)[O-])c(Br)cc4F)c4ccc([nH]4)c(-c4cc([N+](=O)[O-])c(Br)cc4F)c4ccc2[nH]4)C=C3)c(F)cc1Br | > 50 µM | > 50 µM |  |  |  |  | Not Active | Not Active |  |
| O=[N+]([O-])c1ccc(F)cc1-c1c2nc(c3ccc([nH]3)c(-c3cc(F)ccc3[N+](=O)[O-])c3ccc([nH]3)c(-c3cc(F)ccc3[N+](=O)[O-])c3ccc1[nH]3)C=C2 | > 50 µM | > 50 µM | 7.1 µM | 5.2 µM | > 7 | > 10 |  |  |  |
| O=[N+]([O-])c1cc(-c2c3nc(c4ccc([nH]4)c(-c4ccc(F)c([N+](=O)[O-])c4)c4ccc([nH]4)c(-c4ccc(F)c([N+](=O)[O-])c4)c4ccc2[nH]4)C=C3)ccc1F | > 50 µM | > 50 µM |  |  |  |  | Not Active | Not Active |  |
| O=[N+]([O-])c1cc(F)cc(-c2c3nc(c4ccc([nH]4)c(-c4cc(F)cc([N+](=O)[O-])c4)c4ccc([nH]4)c(-c4cc(F)cc([N+](=O)[O-])c4)c4ccc2[nH]4)C=C3)c1 | > 50 µM | > 50 µM |  | 1.9 µM |  | > 26 | Not Active |  |  |
| O=[N+]([O-])c1cc(F)cc(-c2c3nc(c4ccc([nH]4)c(-c4cc(F)cc([N+](=O)[O-])c4)c4ccc([nH]4)c(-c4cc(F)ccc4[N+](=O)[O-])c4ccc2[nH]4)C=C3)c1 | 16.5 µM | 18 µM |  | 0.32 µM |  | 51 | Not Active |  |  |
| O=[N+]([O-])c1cc(C(F)(F)F)ccc1-c1c2nc(c3ccc([nH]3)c(-c3ccc(C(F)(F)F)cc3[N+](=O)[O-])c3ccc([nH]3)c(-c3ccc(C(F)(F)F)cc3[N+](=O)[O-])c3ccc1[nH]3)C=C2 | > 50 µM | > 50 µM | 2.8 µM | 5 µM | > 17 | > 10 |  |  |  |
| O=[N+]([O-])c1cccc(-c2c3nc(c4ccc([nH]4)c(-c4cccc([N+](=O)[O-])c4)c4ccc([nH]4)c(-c4ccccc4)c4ccc2[nH]4)C=C3)c1 | > 50 µM | > 50 µM |  |  |  |  | Not Active | Not Active |  |
| O=[N+]([O-])c1ccc(F)c(-c2c3nc(c4ccc([nH]4)c(-c4c(F)ccc([N+](=O)[O-])c4F)c4ccc([nH]4)c(-c4c(F)ccc([N+](=O)[O-])c4F)c4ccc2[nH]4)C=C3)c1F | 9.8 µM | 8.77 µM | 0.86 µM | 0.31 µM | 10.2 | 31.6 |  |  |  |
| O=[N+]([O-])c1ccc(Cl)cc1-c1c2nc(c3ccc([nH]3)c(-c3cc(Cl)ccc3[N+](=O)[O-])c3ccc([nH]3)c(-c3cc(Cl)ccc3[N+](=O)[O-])c3ccc1[nH]3)C=C2 | > 50 µM | > 50 µM |  |  |  |  | Not Active | Not Active |  |
| O=[N+]([O-])c1cccc(-c2c3nc(c4ccc([nH]4)c(-c4cccc([N+](=O)[O-])c4)c4ccc([nH]4)c(-c4ccc(F)c([N+](=O)[O-])c4)c4ccc2[nH]4)C=C3)c1 | > 50 µM | > 50 µM |  | 5 µM |  | > 10 | Not Active |  |  |
